Assay [1] has as its system M4Beu cell line. In words: In vitro cytotoxicity against M4Beu cells when co-administered with 50 uM cystemustine. It is filed as functional. Particulars: Homo sapiens, read-out: ED50 (the source's name). Summed up: (§1)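 M4Beu cells were plated at 200 cells/dish and left to adhere 20 h. They were given compound at 0-400 µM (100 mM DMSO stock) for 4 h at 37 °C, then 50 µM cystemustine for 2 h at 37 °C, then grown 14 days. Methanol-fixed, crystal-violet-stained colonies (>50 cells) were counted. ED50 was read graphically from the concentration plot of survival decrease relative to cystemustine alone. Each dose ran ≥3 times in triplicate.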

For assay [2], the system named is M4Beu cell line. In words: In vitro cytotoxicity in M4Beu cells after 4 hr exposure to 300 uM. The assay is classed as functional, Homo sapiens. The procedure, abridged:
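Colony-forming assay: M4Beu cells plated at 200 cells/dish, allowed to adhere 20 h, then exposed 4 h at 37 °C to compound at 300 µM (from 100 mM DMSO stock) with no cystemustine step. Medium then replaced, cells grown 14 days, fixed in methanol, stained with crystal violet. Colonies >50 cells counted; survival as percent of untreated control; at least three experiments in triplicate.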

Assay [3] has as its system M4Beu cell line. Kind of assay: Effective dose of compound associated with cystemustine (50 uM), required to reduce by 50% cell survival rate (M4Beu cells). It is filed as functional. The note with it: Homo sapiens, read-out: ED50 (the source's name). The procedure, abridged: as §1

Take `CC(=O)Nc1nc(OCc2ccc(Br)cc2)c2ncn([C@H]3C[C@H](O)[C@@H](CO)O3)c2n1`: the EC50 in the assay with M4Beu cell line [1] stood at 211 µM. Still for that read-out and setting: in the case of `CC(=O)Nc1nc(OC(c2ccccc2)c2ccccc2)c2ncn(C3O[C@H](CO)[C@@H](O)[C@H]3O)c2n1` (stereo not given in full) it was 400 µM. In turn, `Nc1nc(OCc2ccc(I)cc2)c2ncn(C3O[C@H](CO)[C@@H](O)[C@H]3O)c2n1` (stereo not given in full) gave a Cell survival with M4Beu cell line [2] of 100%. Besides, in the assay on M4Beu cell line [1], the EC50 amounted to 122 µM. For `CC(=O)Nc1nc(OCc2ccc(Br)cc2)c2ncn(C3CC(OC(C)=O)C(COC(C)=O)O3)c2n1` (stereo not given), in the assay on M4Beu cell line [1], the EC50 is 216 µM. With `CC(=O)Nc1nc(OCc2ccc(Br)cc2)c2ncn(C3OC(COC(C)=O)C(OC(C)=O)C3OC(C)=O)c2n1` (stereo not given), the EC50 in the assay with M4Beu cell line [3] was determined as 400 µM. As to `CC(=O)Nc1nc(OCc2ccc(I)cc2)c2ncn(C3CC(OC(C)=O)C(COC(C)=O)O3)c2n1` (stereo not given), the EC50 with M4Beu cell line [1] was 200 µM. Take `CC(=O)Nc1nc(OCc2ccc(I)cc2)c2ncn(C3CC(O)C(CO)O3)c2n1` (stereo not given): in the assay on M4Beu cell line [1], the EC50 stood at 269 µM. Turning to `Nc1nc(OCc2ccccc2)c2nc[nH]c2n1` [6-O-BENZYLGUANINE], in the assay with M4Beu cell line [2], the Cell survival is reported as 110%. Besides, in the assay with M4Beu cell line [1], the EC50 was determined as 2 µM.

The values are drawn from ChEMBL document CHEMBL1130140, “O6-(alkyl/aralkyl)guanosine and 2'-deoxyguanosine derivatives: synthesis and ability to enhance chloroethylnitrosourea antitumor action” (1997).
